# Like-named read-outs stand apart in the source and are kept apart here.
# Assays:
# [1] = previously reported; cited from earlier work
# [2] = mouse liver microsomes, previously reported, cited from earlier work; for predicted Eh (M): predicted hepatic extraction ratio
# [3] = human liver microsomes; previously reported; cited from earlier work
# [4] = mouse, oral, 10 mg/kg, plasma concentrations; cited from earlier work
# [5] = pH 7.4; previously reported; cited from earlier work
# [6] = In vitro metabolism in mouse liver microsomes; format: in vitro ADME; settings: for predicted Eh (M): predicted hepatic extraction ratio, mouse liver microsomes
# How it was run: (§1)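 Liver microsomes at 0.4 or 0.5 mg/mL protein were incubated at 37 °C with 0.5 or 1 μM test compound. Remaining compound in the supernatant was quantified by LC–MS at time points over 0–60 min. In vitro CLint and predicted hepatic extraction ratio were calculated from the depletion data.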
# [7] = In vitro metabolism in human liver microsomes; format: in vitro ADME; settings: for microsomal CLint: human, liver microsomes; for predicted Eh (H): predicted hepatic extraction ratio, human liver microsomes
# How it was run: as §1
# [8] = Kinetic aqueous solubility by nephelometry, pH 6.5; format: physicochemical; settings: phosphate buffer, pH 6.5, aqueous buffer, kinetic from dmso stock
# How it was run: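 Test compound in DMSO was spiked into pH 6.5 phosphate buffer (final DMSO 1 v/v %) and incubated 30 min at room temperature. A solubility range was assigned by nephelometry.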
# [9] = test system: P. falciparum 3D7 parasites; assay: P. falciparum 3D7 growth assay; format: cell-based; settings: Pf3D7 EC50 relative to 1
# [10] = Mouse pharmacokinetics after oral administration; format: in vivo
# How it was run: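 Both arms used a single oral gavage dose. Plasma arm: male Swiss outbred mice, 20 mg/kg as a suspension in 0.5% CMC, 0.5% benzyl alcohol and 0.4% Tween 80. Plasma was sampled over 24 h and measured by LC–MS. Blood arm: 10 mg/kg in 0.1% methylcellulose. Serial blood was taken 0.5–24 h, lysed with water and analysed by LC–MS/MS. Parameters came from noncompartmental analysis.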
# [11] = test system: P. falciparum Pf3D7^0087/N9; assay: SCID mouse model of P. falciparum infection; format: in vivo
# How it was run: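 NOD-scid IL2Rγnull mice (23–36 g) engrafted with human erythrocytes were infected iv with 20 × 10^6 Pf3D7^0087/N9 parasites. Test compound in 1% methylcellulose was given by oral gavage once daily for 4 days from day 3 (10–60 mg/kg), with actual doses verified by measuring the formulations. Parasitemia was measured by FACS and blood drug by LC–MS–MS. ED90 was set on day 7.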
# [12] = male, Swiss outbred, plasma, 20 mg/kg
Structure (SMILES),"microsomal CLint ([6]; mouse, liver microsomes)",microsomal CLint [7],solubility kinetic at 30 min [8],predicted Eh (M) [6],predicted Eh (H) [7],also measured
Cc1cc(Nc2ccc(S(F)(F)(F)(F)F)cc2)n2nc(C(C)(F)F)nc2n1 [Compound 1],–,–,–,–,–,kinetic solubility pH 6.5 [1]: 12.5–25 μg/mL; CLint (M) [2]: 2.8 μL/min/mg protein; predicted Eh (M) [2]: <0.2/<0.2; CLint (H) [3]: 4.3 μL/min/mg protein; AUCinf [4]: 23 µM·h
Cc1cc(Nc2ccc(C(F)(F)F)nc2)n2nc(C(C)(F)F)nc2n1 [Compound 2],–,–,–,–,–,kinetic solubility pH 6.5 [1]: >100 μg/mL; CLint (M) [2]: < 7 μL/min/mg protein; predicted Eh (M) [2]: < 0.01; log DpH7.4 [5]: 2.5; CLint (H) [3]: 2.2 μL/min/mg protein
Cc1nc(Nc2ccc(C)c(Cl)c2)c2c(C)noc2n1 [Compound 3],28 µL/min/mg,6.2 µL/min/mg,–,–,–,"CLint (M) ([6]; mouse, liver microsomes): rapidly metabolized"
"Cc1nc(NC2CCc3ccc(Cl)cc3C2)c2c(C)noc2n1 (centres unmarked) [Compound 9, N-(7-Chloro-1,2,3,4-tetrahydronaphthalen-2-yl)-3,6-dimethylisoxazolo[5,4-d]pyrimidin-4-amine]",183 µL/min/mg,36 µL/min/mg,1.6 to 3.1 µg/mL,0.89,0.59,fold less potent than 1 on P. falciparum parasites [9]: 2–4 fold
"Cc1nc(NC2CCc3cc(Cl)ccc3C2)c2c(C)noc2n1 (centres unmarked) [Compound 10, N-(6-Chloro-1,2,3,4-tetrahydronaphthalen-2-yl)-3,6-dimethylisoxazolo[5,4-d]pyrimidin-4-amine]",179 µL/min/mg,23 µL/min/mg,1.6 to 3.1 µg/mL,0.89,0.47,–
"Cc1nc(NC2CCc3ccc(Br)cc3C2)c2c(C)noc2n1 (centres unmarked) [Compound 11, N-(7-Bromo-1,2,3,4-tetrahydronaphthalen-2-yl)-3,6-dimethylisoxazolo[5,4-d]pyrimidin-4-amine]",233 µL/min/mg,32 µL/min/mg,< 1.6 µg/mL,0.91,0.56,fold less potent than 1 on P. falciparum parasites [9]: 2–4 fold
"Cc1nc(NC2CCc3cc(Br)ccc3C2)c2c(C)noc2n1 (centres unmarked) [Compound 12, N-(6-Bromo-1,2,3,4-tetrahydronaphthalen-2-yl)-3,6-dimethylisoxazolo[5,4-d]pyrimidin-4-amine]",138 µL/min/mg,19 µL/min/mg,< 1.6 µg/mL,0.86,0.42,–
"Cc1nc(NC2Cc3cc(F)c(F)cc3C2)c2c(C)noc2n1 [Compound 13, N-(5,6-Difluoro-2,3-dihydro-1H-inden-2-yl)-3,6-dimethylisoxazolo[5,4-d]pyrimidin-4-amine]",143 µL/min/mg,17 µL/min/mg,3.1 to 6.3 µg/mL,0.86,0.39,"AUC(0-inf) [10, 12]: 4.2 µM·h; Cmax [10, 12]: 2100 nM; Tmax [10, 12]: 60 min"
"Cc1nc(Nc2ccc(S(F)(F)(F)(F)F)cc2)c2c(C)noc2n1 [Compound 14, 3,6-Dimethyl-N-(4-(pentafluoro-l6-sulfanyl)phenyl)isoxazolo[5,4-d]pyrimidin-4-amine]",38 µL/min/mg,20 µL/min/mg,6.3 to 12.5 µg/mL,0.63,0.44,"AUC(0-inf) ([10]; whole blood, 10 mg/kg): 3.8 µM·h; Cmax ([10]; whole blood, 10 mg/kg): 1300 nM; Tmax ([10]; whole blood, 10 mg/kg): 45 min; fold less potent than 1 on P. falciparum parasites [9]: 2–4 fold; ED90 (90% reduction in parasitemia) ([11]; SCID mice, oral QD for 4 days, data collected 24 h after the last dose): ~63 mg/kg; ED90 fold higher than that for 1 ([11]; same SCID model, once daily (QD) dosing, comparison with 1 from ref 26): ≥ 8 fold"
"Cc1nc(Nc2ccc(C(F)(F)F)cc2)c2c(C)noc2n1 [Compound 15, 3,6-Dimethyl-N-(4-(trifluoromethyl)phenyl)isoxazolo[5,4-d]pyrimidin-4-amine]",28 µL/min/mg,24 µL/min/mg,6.3 to 12.5 µg/mL,0.55,0.48,–
"Cc1nc(Nc2ccc(C(F)(F)F)nc2)c2c(C)noc2n1 [Compound 16, 3,6-Dimethyl-N-(6-(trifluoromethyl)pyridin-3-yl)isoxazolo[5,4-d]pyrimidin-4-amine]",13 µL/min/mg,8 µL/min/mg,25 to 50 µg/mL,0.36,0.25,–
"Cc1nc(NC2Cc3cc(F)c(F)cc3C2)c2c(C(F)(F)F)noc2n1 [Compound 30, N-(5,6-Difluoro-2,3-dihydro-1H-inden-2-yl)-6-methyl-3-(Trifluoromethyl)isoxazolo[5,4-d]pyrimidin-4-amine]",328 µL/min/mg,26 µL/min/mg,1.6 to 3.1 µg/mL,0.93,0.5,–
"Cc1nc(Nc2ccc(C(F)(F)F)cc2)c2c(C(F)(F)F)noc2n1 [Compound 31, 6-Methyl-3-(trifluoromethyl)-N-(4-(trifluoromethyl)phenyl)isoxazolo[5,4-d]pyrimidin-4-amine]",76 µL/min/mg,13 µL/min/mg,1.6 to 3.1 µg/mL,0.77,0.33,–
"Cc1nc(Nc2ccc(S(F)(F)(F)(F)F)cc2)c2c(C(F)(F)F)noc2n1 [Compound 32, 6-Methyl-N-(4-(pentafluoro-l6-sulfanyl)phenyl)-3-(trifluoromethyl)isoxazolo[5,4-d]pyrimidin-4-amine]",73 µL/min/mg,13 µL/min/mg,< 1.6 µg/mL,0.76,0.34,–
"Cc1noc2nc(C(F)(F)F)nc(Nc3ccc(C(F)(F)F)cc3)c12 [Compound 35, 3-Methyl-6-(trifluoromethyl)-N-(4-(trifluoromethyl)phenyl)isoxazolo[5,4-d]pyrimidin-4-amine]",36 µL/min/mg,18 µL/min/mg,1.6 to 3.1 µg/mL,0.61,0.41,–
"Cc1noc2nc(C(F)(F)F)nc(Nc3ccc(S(F)(F)(F)(F)F)cc3)c12 [Compound 36, 3-Methyl-N-(4-(pentafluoro-l6-sulfanyl)phenyl)-6-(trifluoromethyl)isoxazolo[5,4-d]pyrimidin-4-amine]",26 µL/min/mg,10 µL/min/mg,1.6 to 3.1 µg/mL,0.53,0.28,–
